pIC50: −log10 of the molar value. The source made the active and inactive calls. The calls are words filed in the database; no cut-off is given here.
Legend:
HL-60 [1] = test: Cytotoxicity against human HL60 cells assessed as reduction in cell viability up to 200 uM after 48 hrs by MTT assay; type: functional, cell-based; conditions: for IC50: hl-60; for pIC50: Homo sapiens, HL-60, 48 h, read-out: IC50
Method in brief: (§1)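 Cells (7x10^4/well) in RPMI-1640 with 10% FBS, 37 °C, 5% CO2; exposed to compound dilutions 0–200 µM (medium with 10% FBS, 0.4% DMSO) for 48 h. MTT added, 3 h at 37 °C, formazan dissolved in DMSO, absorbance 540 nm. IC50 from concentration–response; means ± standard deviation of three independent experiments.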

Jurkat = test: Cytotoxicity against human Jurkat cells assessed as reduction in cell viability up to 200 uM after 48 hrs by MTT assay; type: functional, cell-based; conditions: for IC50: jurkat; for pIC50: Homo sapiens, Jurkat, 48 h, read-out: IC50; method in brief: as §1
NALM-6 [2] = test: Cytotoxicity against human NALM6 cells assessed as reduction in cell viability up to 200 uM after 48 hrs by MTT assay; type: functional, cell-based; conditions: for IC50: nalm-6; for pIC50: Homo sapiens, NALM-6, 48 h, read-out: IC50; method in brief: as §1
NALM-6 [3] = test: Induction of autophagy in human NALM6 cells at 20 uM after 24 hrs by acridin orange staining based fluorescence microscopy; type: functional, cell-based
Method in brief: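 Nalm6 (7x10^4/well) exposed 24 h to 20 µM or 0.4% DMSO, washed in PBS, stained with 1 µM acridine orange at 37 °C for 15 min, washed, resuspended in PBS; autophagosomes (red fluorescence) viewed by fluorescence microscopy; three experiments.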

PBMC = test: Cytotoxicity against PHA-stimulated human PBMC assessed as reduction in cell viability at 25 uM after 48 hrs by MTT assay; type: cell-based
Method in brief: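 Primary peripheral blood mononuclear cells seeded 1x10^5/well in complete RPMI; treated with 25 µM for 48 h. Viability by MTT (3 h, 37 °C, DMSO solubilization, 540 nm), vehicle taken as 100% viability; triplicate experiments, means ± standard deviation.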

NALM-6 [4] = test: Synergistic cytotoxicity against human NALM6 cells assessed as reduction in cell viability by measuring combination index at 4.3 uM after 48 hrs in presence of 0.5 nM vincristine by MTT assay; type: functional
NALM-6 [5] = test: Synergistic cytotoxicity against human NALM6 cells assessed as reduction in cell viability by measuring combination index at 8.5 uM after 48 hrs in presence of 1 nM vincristine by MTT assay; type: functional
NALM-6 [6] = test: Induction of apoptosis in human NALM6 cells assessed as viable cells at 20 uM after 12 hrs by Annexin-V/FITC propidium iodide staining based flow cytometric analysis (reference value: 92.11%); type: functional; conditions: NALM-6, 12 h, read-out: Activity
NALM-6 [7] = test: Induction of apoptosis in human NALM6 cells assessed as early apoptotic cells at 20 uM after 12 hrs by Annexin-V/FITC propidium iodide staining based flow cytometric analysis (reference value: 7.40%); type: functional
NALM-6 [8] = test: Induction of apoptosis in human NALM6 cells assessed as late apoptotic cells at 20 uM after 12 hrs by Annexin-V/FITC propidium iodide staining based flow cytometric analysis (reference value: 0.45%); type: functional
NALM-6 [9] = test: Induction of apoptosis in human NALM6 cells assessed as necrotic cells at 20 uM after 12 hrs by Annexin-V/FITC propidium iodide staining based flow cytometric analysis (reference value: 0.04%); type: functional
NALM-6 [10] = test: Induction of apoptosis in human NALM6 cells assessed as viable cells at 20 uM after 24 hrs by Annexin-V/FITC propidium iodide staining based flow cytometric analysis (reference value: 90.10%); type: functional; conditions: NALM-6, 24 h, read-out: Activity
NALM-6 [11] = test: Induction of apoptosis in human NALM6 cells assessed as early apoptotic cells at 20 uM after 24 hrs by Annexin-V/FITC propidium iodide staining based flow cytometric analysis (reference value: 8.22%); type: functional
NALM-6 [12] = test: Induction of apoptosis in human NALM6 cells assessed as late apoptotic cells at 20 uM after 24 hrs by Annexin-V/FITC propidium iodide staining based flow cytometric analysis (reference value: 1.68%); type: functional
NALM-6 [13] = test: Induction of apoptosis in human NALM6 cells assessed as necrotic cells at 20 uM after 24 hrs by Annexin-V/FITC propidium iodide staining based flow cytometric analysis (reference value: 0%); type: functional
HL-60 [14] = test: Antiproliferative activity against human HL60 cells at 20 uM by trypan blue dye exclusion assay; type: functional, cell-based; conditions: TDE = time-dependent effect
Method in brief: (§2)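 Nalm6 at 1x10^4 or HL60 at 1.5x10^4 cells per well exposed to 20 µM; DMSO (0.4% v/v) as control. Viable cells counted by trypan blue exclusion on a hemocytometer at 0, 24, 48, 72 and 96 h; growth inhibition relative to control.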

NALM-6 [15] = test: Antiproliferative activity against human NALM6 cells at 20 uM by trypan blue dye exclusion assay; type: functional, cell-based; conditions: TDE = time-dependent effect; method in brief: as §2
HL-60 [16] = test: Cytotoxicity against human HL60 cells assessed as cell growth inhibition at 20 uM after 96 hrs by trypan blue dye exclusion assay relative to control; type: functional; conditions: HL-60, 96 h, read-out: GI; method in brief: as §2
NALM-6 [17] = test: Cytotoxicity against human NALM6 cells assessed as cell growth inhibition at 20 uM after 96 hrs by trypan blue dye exclusion assay relative to control; type: functional; conditions: NALM-6, 96 h, read-out: GI; method in brief: as §2
Homo sapiens [18] = organism: Homo sapiens; test: Inhibition of SRPK in human NALM6 cells assessed as decrease in MAP2K1 mRNA expression level at 20 uM after 24 hrs by qRT-PCR analysis; type: cell-based
Method in brief: (§3)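 Nalm6 given 20 µM for 24 h with 0.4% DMSO control; mRNA isolated with Tri Reagent, quantified spectrophotometrically, integrity checked on 1% agarose, then RT-PCR for target transcripts; one representative of three experiments.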

Homo sapiens [19] = organism: Homo sapiens; test: Inhibition of SRPK in human NALM6 cells assessed as decrease in MAP2K2 mRNA expression level at 20 uM after 24 hrs by qRT-PCR analysis; type: cell-based; method in brief: as §3
Homo sapiens [20] = organism: Homo sapiens; test: Inhibition of SRPK in human NALM6 cells assessed as decrease in VEGF mRNA expression level at 20 uM after 24 hrs by qRT-PCR analysis; type: cell-based; method in brief: as §3
Homo sapiens [21] = organism: Homo sapiens; test: Inhibition of SRPK in human NALM6 cell lysates assessed as reduction in phospho-SR epitopes signal at 20 uM after 24 hrs by Western blot analysis
Method in brief: (§4)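 Nalm6 treated 24 h at 20 µM (DMSO vehicle control), lysed at 2x10^7 cells/mL in PBS with 1% NP40, 1 mM EDTA, 150 mM NaCl, 10 mM Tris pH 7.4 plus protease/phosphatase inhibitors; on ice 10 min, sonicated, spun 15000 xg; SDS-PAGE, PVDF, milk block overnight, primary and secondary antibody 2 h each; representative of three.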

NALM-6 [22] = test: Effect on actin expression level in human NALM6 cells at 20 uM after 24 hrs by qRT-PCR analysis; type: ADME, cell-based; conditions: nalm-6, 24 h
NALM-6 [23] = test: Effect on SRPK1 expression level in human NALM6 cells at 20 uM after 24 hrs by Western blot analysis; type: functional, cell-based; method in brief: as §4
NALM-6 [24] = test: Effect on SRPK2 expression level in human NALM6 cells at 20 uM after 24 hrs by Western blot analysis; type: functional, cell-based; method in brief: as §4
NALM-6 [25] = test: Effect on actin expression level in human NALM6 cells at 20 uM after 24 hrs by Western blot analysis; type: ADME, cell-based; conditions: nalm-6, 24 h; method in brief: as §4
Homo sapiens [26] = organism: Homo sapiens; test: Inhibition of SRPK in human NALM6 cells assessed as decrease in RON mRNA expression level at 20 uM after 24 hrs by qRT-PCR analysis; type: cell-based; method in brief: as §3

With `O=C(Nc1cc(C(F)(F)F)ccc1N1CCCC1)c1cccnc1Cl` the IC50 (HL-60 [1]) was “Not Active”, the IC50 (Jurkat) was “Not Active” and the IC50 (NALM-6 [2]) was “Not Active”.
`CCN(CC)c1ccc(C(F)(F)F)cc1NC(=O)c1cccnc1` was tested, and the pIC50 (HL-60 [1]) was 4.15, the IC50 (Jurkat) was “Not Active” and the pIC50 (NALM-6 [2]) was 4.20.
In the case of `O=C(Nc1cc(C(F)(F)F)ccc1N1CCCCC1)c1cccnc1`, the IC50 (HL-60 [1]) was “Not Active”, the IC50 (Jurkat) was “Not Active” and the IC50 (NALM-6 [2]) was “Not Active”.
With `O=C(Nc1cc(C(F)(F)F)ccc1N1CCCCC1)c1ccccc1` the IC50 (HL-60 [1]) was “Not Active”, the IC50 (Jurkat) was “Not Active” and the IC50 (NALM-6 [2]) was “Not Active”.
In the case of `O=C(Nc1cc(C(F)(F)F)ccc1Nc1ccc(Br)cc1)c1cccnc1`, the Activity (NALM-6 [3]) was “Active”, the pIC50 (HL-60 [1]) was 5.07 and the pIC50 (Jurkat) was 4.75. The pIC50 (NALM-6 [2]) was 4.77, the Activity (PBMC) was “Non-Toxic” and the CI (NALM-6 [4]) was 0.45. For the same compound, the CI (NALM-6 [5]) was 0.78, the viability at 20 µM (NALM-6 [6]) was 87% and the Activity (NALM-6 [7]) was 12.33%. For the same compound, the Activity (NALM-6 [8]) was 0.67%, the Activity (NALM-6 [9]) was 0% and the viability at 20 µM (NALM-6 [10]) was 84.4%. For the same compound, the Activity (NALM-6 [11]) was 14.66%, the Activity (NALM-6 [12]) was 0.92% and the Activity (NALM-6 [13]) was 0.01%. The Activity (HL-60 [14]) was “Tde”, the Activity (NALM-6 [15]) was “Tde” and the inhibition of growth at 20 µM (HL-60 [16]) was 38%. For the same compound, the inhibition of growth at 20 µM (NALM-6 [17]) was 66%, the inhibition (Homo sapiens [18]) was “Active” and the inhibition (Homo sapiens [19]) was “Active”. The inhibition (Homo sapiens [20]) was “Active”, the inhibition (Homo sapiens [21]) was “Active” and the Activity (NALM-6 [22]) was “Non-Toxic”. The Activity (NALM-6 [23]) was “inactive”, the Activity (NALM-6 [24]) was “inactive” and the Activity (NALM-6 [25]) was “Non-Toxic”. For the same compound, the inhibition (Homo sapiens [26]) was “Active”.
`CCN(CC)c1ccc(C(F)(F)F)cc1NC(=O)c1ccccc1` was tested, and the IC50 (HL-60 [1]) was “Not Active”, the IC50 (Jurkat) was “Not Active” and the IC50 (NALM-6 [2]) was “Not Active”.
In the case of `O=C(Nc1cc(C(F)(F)F)ccc1N1CCOCC1)c1cccnc1`, the IC50 (HL-60 [1]) was “Not Active”, the IC50 (Jurkat) was “Not Active” and the IC50 (NALM-6 [2]) was “Not Active”.
For `O=C(Nc1cc(C(F)(F)F)ccc1N1CCOCC1)c1cccnc1Cl`, the IC50 (HL-60 [1]) was “Not Active”, the IC50 (Jurkat) was “Not Active” and the IC50 (NALM-6 [2]) was “Not Active”.
`CCN(CC)c1ccc(C(F)(F)F)cc1NC(=O)c1ccncc1` was tested, and the pIC50 (HL-60 [1]) was 4.05, the IC50 (Jurkat) was “Not Active” and the pIC50 (NALM-6 [2]) was 4.20.
For `O=C(Nc1cc(C(F)(F)F)ccc1N1CCCCC1)c1cccnc1Cl`, the IC50 (HL-60 [1]) was “Not Active”, the IC50 (Jurkat) was “Not Active” and the IC50 (NALM-6 [2]) was “Not Active”.
Work on `O=C(Nc1cc(C(F)(F)F)ccc1N1CCCCC1)c1ccncc1` yielded a pIC50 (HL-60 [1]) of 4.42, a pIC50 (Jurkat) of 4.12 and a pIC50 (NALM-6 [2]) of 4.15. The inhibition (Homo sapiens [18]) was “inactive”, the inhibition (Homo sapiens [19]) was “inactive” and the inhibition (Homo sapiens [20]) was “inactive”. For the same compound, the inhibition (Homo sapiens [21]) was “Active” and the inhibition (Homo sapiens [26]) was “inactive”.

Reference: ChEMBL document CHEMBL4020718, “Trifluoromethyl arylamides with antileukemia effect and intracellular inhibitory activity over serine/arginine-rich protein kinases (SRPKs)” (Eur J Med Chem, 2017)
